Each structure is given as a SMILES string.

Here are results for five compounds from ChEMBL document CHEMBL1156343, “Bioactive acridone alkaloids from Swinglea glutinosa” (J Nat Prod, 2001).

Data set [1] is described as follows: Cytotoxicity against human HeLa cells after 24 hrs by [3H]hypoxanthine incorporation assay. The class given is cell-based. As to conditions: read-out: ED50. The method in brief: (§1)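 HeLa cells grown in RPMI 1640 with 25 mM Hepes, 30 mM NaHCO3 and 5% fetal calf serum. After trypsinization, cells were seeded at 2×10^4 cells/well. Compounds were taken from 10 mg/mL DMSO stocks and diluted in serum-free medium to final 100–0.02 μg/mL (DMSO ≤1% final). Growth was read by [3H]-hypoxanthine incorporation at 24 and 72 h against untreated wells. Three experiments, each in triplicate.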

Data set [2] in a line: Cytotoxicity against human HeLa cells after 72 hrs by [3H]hypoxanthine incorporation assay. The format is cell-based. As to conditions: read-out: ED50. The method in brief: as §1
Data set [3] concerns Plasmodium falciparum. In words: Antiplasmodial activity after 24 hrs against chloroquine-sensitive Plasmodium falciparum Nigerian by [3H]hypoxanthine uptake. The class given is functional, organism-based. The method in brief:
(§2)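 P. falciparum continuously cultured in human O± red cells, 1% hematocrit, RPMI 1640 with 25 mM Hepes, 30 mM NaHCO3, 5% human AB+ serum. Cultures synchronized daily by gelatine flotation and 5% sorbitol lysis. Tested mostly at ring stage, 0.5-1% parasitemia. DMSO stocks diluted serum-free to final 50-0.01 µg/mL (DMSO ≤1%). Three experiments in triplicate. IC50 read graphically from concentration versus percent inhibition curves.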

Data set [4] relates to Plasmodium falciparum. In words: Antiplasmodial activity after 72 hrs against chloroquine-sensitive Plasmodium falciparum Nigerian by [3H]hypoxanthine uptake. The format is functional, organism-based. In short, it runs like this: as §2
Data set [5] deals with Plasmodium falciparum. Nature of the data set: Antiplasmodial activity after 24 hrs against chloroquine-resistant Plasmodium falciparum FcM29 by [3H]hypoxanthine uptake. The format is functional, organism-based. The method in brief: as §2
Data set [6] deals with Plasmodium falciparum. Nature of the data set: Antiplasmodial activity against chloroquine-resistant Plasmodium falciparum FcM29 after 72 hrs by [3H]hypoxanthine uptake. The format is functional, organism-based. The method in brief:
as §2

The nature of data set [7]: Selectivity index, ratio of ED50 for human HeLa cells to IC50 for Plasmodium falciparum Nigerian after 24 hrs by [3H]hypoxanthine incorporation assay. The format is functional. In short, it runs like this:
(§3)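 Ratio of HeLa ED50 to P. falciparum Nigerian-strain IC50 at the same exposure time (24 or 72 h). For the parasite, ring-stage cultures synchronized by gelatine flotation and sorbitol were used at 0.5–1% parasitemia and 1% hematocrit in human red cells with 5% AB+ serum. Compounds ran at final 50–0.01 μg/mL. Growth was read by [3H]-hypoxanthine incorporation, and IC50 was read graphically from inhibition curves.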

The nature of data set [8]: Selectivity index, ratio of ED50 for human HeLa cells to IC50 for Plasmodium falciparum Nigerian after 72 hrs by [3H]hypoxanthine incorporation assay. The format is functional. In short, it runs like this: as §3

`CCN(CC)CCCC(C)Nc1ccnc2cc(Cl)ccc12` (centres undefined) [CHLOROQUINE PHOSPHATE]: the CC50 at 24 h in data set [1] is above 100 µM. In data set [2], the CC50 at 72 h is above 100 µM.

Consider `COc1c(O)c(CC=C(C)C)c(O)c2c(=O)c3cccc(O)c3n(C)c12` [GLYCOCITRINE-IV], for which the IC50 (in general, the concentration that gives 50% inhibition) in the data set on Plasmodium falciparum [3] was 2.5 µM; with Plasmodium falciparum [4], 2.5 µM; in the data set on Plasmodium falciparum [5] it was 2 µM; with Plasmodium falciparum [6], 2.3 µM. Besides, the CC50 at 24 h in data set [1] came out at 0.71 µM. Moreover, in data set [2], the CC50 at 72 h is 5.3 µM. The Ratio in data set [7] turned out to be 0.3; in data set [8], 2.1.

Take `Cn1c2c(O)cccc2c(=O)c2c(O)cc3c(c21)C=CC(C)(C)O3`: the IC50 in the data set on Plasmodium falciparum [3] came to 11.1 µM; with Plasmodium falciparum [4], 8.7 µM; with Plasmodium falciparum [5] it was 10.2 µM; with Plasmodium falciparum [6] it was 6.8 µM. The CC50 at 24 h in data set [1] was 85.5 µM. Besides, the CC50 at 72 h in data set [2] came out at 78 µM. In addition, the Ratio amounted to 7.7 in data set [7] and 9 in data set [8].

With `CC(C)=CCc1c(O)cc2c(c1O)c(=O)c1c(CC=C(C)C)ccc(O)c1n2C`, the IC50 with Plasmodium falciparum [3] turned out to be 5.3 µM; in the data set on Plasmodium falciparum [4], 5.6 µM; with Plasmodium falciparum [5], 7.9 µM; in the data set on Plasmodium falciparum [6], 7.1 µM. In addition, the CC50 at 24 h in data set [1] came to 47.2 µM. Further, the CC50 at 72 h in data set [2] was determined as 52.2 µM. In addition, the Ratio is 9 in data set [7] and 9.4 in data set [8].

Consider `COc1c(O)cc(O)c2c(=O)c3cccc(O)c3n(C)c12` [CITRUSININE-II], for which the IC50 was found to be 33 µM in the data set on Plasmodium falciparum [3], 20.1 µM in the data set on Plasmodium falciparum [4], 27.1 µM in the data set on Plasmodium falciparum [5] and 20.5 µM with Plasmodium falciparum [6]. For the same compound, the CC50 at 24 h in data set [1] was 16.8 µM. In addition, the CC50 at 72 h in data set [2] turned out to be 35.1 µM. The Ratio in data set [7] was found to be 0.5; in data set [8] it was 1.8.
